According to ChEMBL document CHEMBL4813976, “Rational drug design of benzothiazole-based derivatives as potent signal transducer and activator of transcription 3 (STAT3) signaling pathway inhibitors” (Eur J Med Chem, 2021):
The source made the active and inactive calls. The calls are words filed in the database; no cut-off is given here.

What was measured:
[1] = biological target: T1, Signal transducer and activator of transcription 3 (Homo sapiens, UniProt P40763); experiment: Inhibition of IL-6 induced STAT3 transcriptional activity in human HepG2 cells incubated for 1 hr followed by stimulation with IL-6 for 5.5 hrs by luciferase reporter gene assay; assay type: cell-based
T1 sequence (P40763 whole entry): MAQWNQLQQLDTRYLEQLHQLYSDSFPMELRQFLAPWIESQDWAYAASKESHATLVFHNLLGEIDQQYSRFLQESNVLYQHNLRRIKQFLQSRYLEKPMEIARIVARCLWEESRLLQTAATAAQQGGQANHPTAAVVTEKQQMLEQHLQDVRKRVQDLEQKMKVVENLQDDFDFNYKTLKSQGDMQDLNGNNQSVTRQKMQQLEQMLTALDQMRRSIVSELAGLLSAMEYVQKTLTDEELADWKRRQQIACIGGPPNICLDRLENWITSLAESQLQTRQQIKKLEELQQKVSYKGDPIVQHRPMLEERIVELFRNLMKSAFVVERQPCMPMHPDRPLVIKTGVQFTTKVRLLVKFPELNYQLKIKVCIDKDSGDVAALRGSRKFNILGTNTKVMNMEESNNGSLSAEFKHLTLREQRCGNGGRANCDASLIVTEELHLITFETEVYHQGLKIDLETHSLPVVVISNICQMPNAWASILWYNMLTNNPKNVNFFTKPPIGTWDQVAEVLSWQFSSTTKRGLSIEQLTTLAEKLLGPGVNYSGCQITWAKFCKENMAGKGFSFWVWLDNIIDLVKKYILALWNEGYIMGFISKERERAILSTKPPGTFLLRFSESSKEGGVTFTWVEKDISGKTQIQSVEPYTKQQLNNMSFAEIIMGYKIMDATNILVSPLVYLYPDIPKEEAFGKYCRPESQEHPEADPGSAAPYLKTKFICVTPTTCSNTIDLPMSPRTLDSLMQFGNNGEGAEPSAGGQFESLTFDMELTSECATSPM
Procedure, shortened: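 STAT3-dependent luciferase reporter assay in HepG2 cells with IL-6 stimulation; IC50 given as mean ± SD of at least three independent experiments.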

HEL [2] = experiment: Antiproliferative activity against human HEL cells harboring JAK2 V617F mutant assessed as inhibition of cell growth incubated for 72 hrs by MTT assay; assay type: functional, cell-based
Procedure, shortened: (§1)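 MTT proliferation assay; MDA-MB-468 grown in DMEM/F-12 and HEL in high-glucose DMEM, each with 10% FBS and penicillin/streptomycin, at 37 °C under 5% CO₂. IC50 given as mean ± SD of at least three independent experiments.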

MDA-MB-468 [3] = experiment: Antiproliferative activity against human MDA-MB-468 cells overexpressing STAT3 assessed as inhibition of cell growth incubated for 72 hrs by MTT assay; assay type: functional, cell-based; settings: MDA-MB-468, 72 h; procedure, shortened: as §1
MDA-MB-453 = experiment: Antiproliferative activity against human MDA-MB-453 cells expressing low levels of STAT3 assessed as inhibition of cell growth incubated for 72 hrs by MTT assay; assay type: functional, cell-based; settings: MDA-MB-453, 72 h
Procedure, shortened: (§2)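 MTT proliferation assay on MCF-7 and MDA-MB-453 cells; IC50 given as mean ± SD of at least two independent experiments.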

MCF7 = experiment: Antiproliferative activity against human MCF7 cells expressing low levels of STAT3 assessed as inhibition of cell growth incubated for 72 hrs by MTT assay; assay type: functional, cell-based; settings: MCF7, 72 h; procedure, shortened: as §2
[4] = biological target: T1, Signal transducer and activator of transcription 3; experiment: Inhibition of STAT3 phosphorylation at Tyr705 residue in human HEL cells expressing JAK2 V617F mutant measured after 24 hrs by Western blot analysis; assay type: cell-based; settings: dose 1.25-5 µM
Procedure, shortened: (§3)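 Cells were treated for 24 h, then lysed in hot 2% SDS with boiling, and protein was quantified by BCA. Lysates were run on SDS-PAGE, transferred to nitrocellulose and blocked with 3% milk in TBST. Membranes were probed overnight at 4 °C with 1:1000 antibodies to pSTAT3 Tyr705, pSTAT3 Ser727, STAT3, c-Myc, MCL-1, β-actin and GAPDH. Detection used HRP secondaries and ECL.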

[5] = biological target: T1, Signal transducer and activator of transcription 3; experiment: Inhibition of STAT3 phosphorylation at Ser727 residue in human HEL cells expressing JAK2 V617F mutant measured after 24 hrs by Western blot analysis; assay type: cell-based; settings: dose 1.25-5 µM; procedure, shortened: as §3
[6] = biological target: T1, Signal transducer and activator of transcription 3; experiment: Inhibition of STAT3 phosphorylation at Tyr705 residue in human MDA-MB-468 cells measured after 24 hrs by Western blot analysis; assay type: cell-based; settings: dose 1.25-5 µM; procedure, shortened: as §3
[7] = biological target: T1, Signal transducer and activator of transcription 3; experiment: Inhibition of STAT3 phosphorylation at Ser727 residue in human MDA-MB-468 cells measured after 24 hrs by Western blot analysis; assay type: cell-based; settings: dose 1.25-5 µM; procedure, shortened: as §3
[8] = biological target: T1, Signal transducer and activator of transcription 3; experiment: Inhibition of STAT3 in human HEL cells expressing JAK2 V617F mutant cells assessed as downregulation of c-Myc protein expression at 1.25 to 5 uM incubated for 24 hrs by western blot analysis; assay type: cell-based; settings: dose 1.25-5 µM; procedure, shortened: as §3
[9] = biological target: T1, Signal transducer and activator of transcription 3; experiment: Inhibition of STAT3 in human HEL cells expressing JAK2 V617F mutant cells assessed as downregulation of MCL-1 protein expression at 1.25 to 5 uM incubated for 24 hrs by western blot analysis; assay type: cell-based; settings: dose 1.25-5 µM; procedure, shortened: as §3
[10] = biological target: T1, Signal transducer and activator of transcription 3; experiment: Inhibition of STAT3 in human MDA-MB-468 cells assessed as downregulation of c-Myc protein expression at 1.25 to 5 uM incubated for 24 hrs by western blot analysis; assay type: cell-based; settings: dose 1.25-5 µM; procedure, shortened: as §3
[11] = biological target: T1, Signal transducer and activator of transcription 3; experiment: Inhibition of STAT3 in human MDA-MB-468 cells assessed as downregulation of MCL-1 protein expression at 1.25 to 5 uM incubated for 24 hrs by western blot analysis; assay type: cell-based; settings: dose 1.25-5 µM; procedure, shortened: as §3
[12] = biological target: Vascular endothelial growth factor receptor 1 (Homo sapiens) (UniProt P17948); experiment: Inhibition of VEGFR1 (unknown origin) at 1 uM by ELISA
[13] = biological target: Platelet-derived growth factor receptor beta (Homo sapiens) (UniProt P09619); experiment: Inhibition of PDGFRbeta (unknown origin) at 1 uM by ELISA
Chain of Platelet-derived growth factor receptor beta (Homo sapiens) (P09619 whole entry): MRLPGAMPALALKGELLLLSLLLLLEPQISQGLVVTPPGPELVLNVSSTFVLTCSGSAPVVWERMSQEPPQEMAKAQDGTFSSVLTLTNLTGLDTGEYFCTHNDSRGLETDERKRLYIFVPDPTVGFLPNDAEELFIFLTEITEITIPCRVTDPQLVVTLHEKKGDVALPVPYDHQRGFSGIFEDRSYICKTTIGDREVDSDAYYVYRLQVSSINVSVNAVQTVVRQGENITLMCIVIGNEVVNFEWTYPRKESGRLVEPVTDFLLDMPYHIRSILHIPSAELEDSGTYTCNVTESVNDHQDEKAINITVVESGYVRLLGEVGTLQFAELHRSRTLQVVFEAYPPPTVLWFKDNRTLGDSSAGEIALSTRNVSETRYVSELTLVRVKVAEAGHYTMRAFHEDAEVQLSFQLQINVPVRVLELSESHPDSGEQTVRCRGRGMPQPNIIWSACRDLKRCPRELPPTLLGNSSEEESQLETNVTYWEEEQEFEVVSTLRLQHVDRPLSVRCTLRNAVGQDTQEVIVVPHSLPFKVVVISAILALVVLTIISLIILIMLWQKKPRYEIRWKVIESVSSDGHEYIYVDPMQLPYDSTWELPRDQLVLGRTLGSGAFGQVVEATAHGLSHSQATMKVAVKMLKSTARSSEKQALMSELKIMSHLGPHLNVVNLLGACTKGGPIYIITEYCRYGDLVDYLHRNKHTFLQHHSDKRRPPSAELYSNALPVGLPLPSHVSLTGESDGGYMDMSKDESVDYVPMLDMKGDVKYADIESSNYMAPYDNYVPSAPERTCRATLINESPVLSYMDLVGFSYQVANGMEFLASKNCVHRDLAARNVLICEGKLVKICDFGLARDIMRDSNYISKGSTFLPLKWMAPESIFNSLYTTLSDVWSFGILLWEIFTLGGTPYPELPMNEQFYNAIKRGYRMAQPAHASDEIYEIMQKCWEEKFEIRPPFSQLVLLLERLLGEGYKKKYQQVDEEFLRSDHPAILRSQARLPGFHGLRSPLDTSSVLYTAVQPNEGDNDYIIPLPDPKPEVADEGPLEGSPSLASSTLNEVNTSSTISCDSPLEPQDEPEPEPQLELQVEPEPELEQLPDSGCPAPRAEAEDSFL

[14] = biological target: Receptor tyrosine-protein kinase erbB-2 (Homo sapiens) (UniProt P04626); experiment: Inhibition of ERBB2 (unknown origin) at 1 uM by ELISA
Chain of Receptor tyrosine-protein kinase erbB-2 (Homo sapiens) (P04626 whole entry): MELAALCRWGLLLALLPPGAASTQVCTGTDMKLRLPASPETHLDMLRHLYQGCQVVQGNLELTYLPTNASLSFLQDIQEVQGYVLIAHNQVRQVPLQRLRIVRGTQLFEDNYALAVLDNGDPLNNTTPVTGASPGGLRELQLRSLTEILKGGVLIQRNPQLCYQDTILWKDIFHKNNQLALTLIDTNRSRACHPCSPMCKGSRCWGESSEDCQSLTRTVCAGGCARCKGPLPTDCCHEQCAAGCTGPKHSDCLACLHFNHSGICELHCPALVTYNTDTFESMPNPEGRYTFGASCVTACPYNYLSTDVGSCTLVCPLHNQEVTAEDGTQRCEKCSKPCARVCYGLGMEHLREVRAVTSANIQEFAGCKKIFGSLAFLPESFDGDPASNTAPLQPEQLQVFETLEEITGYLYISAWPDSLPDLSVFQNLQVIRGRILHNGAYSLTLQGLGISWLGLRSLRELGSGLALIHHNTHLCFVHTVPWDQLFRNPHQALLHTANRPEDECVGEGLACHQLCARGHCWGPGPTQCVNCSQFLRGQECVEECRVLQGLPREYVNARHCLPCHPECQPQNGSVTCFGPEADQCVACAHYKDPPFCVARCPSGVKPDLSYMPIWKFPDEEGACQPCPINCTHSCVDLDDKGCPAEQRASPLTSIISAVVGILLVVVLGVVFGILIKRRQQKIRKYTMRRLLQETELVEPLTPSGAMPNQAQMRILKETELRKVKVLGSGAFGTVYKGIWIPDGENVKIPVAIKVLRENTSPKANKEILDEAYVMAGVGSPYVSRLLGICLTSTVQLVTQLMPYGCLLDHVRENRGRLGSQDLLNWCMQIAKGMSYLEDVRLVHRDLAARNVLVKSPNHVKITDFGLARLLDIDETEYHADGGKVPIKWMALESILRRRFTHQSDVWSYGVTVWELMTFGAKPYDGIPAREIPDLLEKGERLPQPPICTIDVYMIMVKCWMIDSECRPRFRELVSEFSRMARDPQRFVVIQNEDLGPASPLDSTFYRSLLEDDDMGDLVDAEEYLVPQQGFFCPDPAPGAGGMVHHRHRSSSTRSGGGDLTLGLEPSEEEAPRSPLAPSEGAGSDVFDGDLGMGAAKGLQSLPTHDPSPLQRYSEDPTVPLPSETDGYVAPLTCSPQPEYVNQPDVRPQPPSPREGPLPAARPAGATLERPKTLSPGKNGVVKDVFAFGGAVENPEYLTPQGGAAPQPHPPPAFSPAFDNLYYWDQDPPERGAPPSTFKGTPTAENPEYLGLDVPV

[15] = biological target: Receptor tyrosine-protein kinase erbB-4 (Homo sapiens) (UniProt Q15303); experiment: Inhibition of ERBB4 (unknown origin) at 1 uM by ELISA
[16] = biological target: Insulin-like growth factor 1 receptor (Homo sapiens) (UniProt P08069); experiment: Inhibition of IGF1R (unknown origin) at 1 uM by ELISA
Chain of Insulin-like growth factor 1 receptor (Homo sapiens) (P08069 31-736 limits assumed): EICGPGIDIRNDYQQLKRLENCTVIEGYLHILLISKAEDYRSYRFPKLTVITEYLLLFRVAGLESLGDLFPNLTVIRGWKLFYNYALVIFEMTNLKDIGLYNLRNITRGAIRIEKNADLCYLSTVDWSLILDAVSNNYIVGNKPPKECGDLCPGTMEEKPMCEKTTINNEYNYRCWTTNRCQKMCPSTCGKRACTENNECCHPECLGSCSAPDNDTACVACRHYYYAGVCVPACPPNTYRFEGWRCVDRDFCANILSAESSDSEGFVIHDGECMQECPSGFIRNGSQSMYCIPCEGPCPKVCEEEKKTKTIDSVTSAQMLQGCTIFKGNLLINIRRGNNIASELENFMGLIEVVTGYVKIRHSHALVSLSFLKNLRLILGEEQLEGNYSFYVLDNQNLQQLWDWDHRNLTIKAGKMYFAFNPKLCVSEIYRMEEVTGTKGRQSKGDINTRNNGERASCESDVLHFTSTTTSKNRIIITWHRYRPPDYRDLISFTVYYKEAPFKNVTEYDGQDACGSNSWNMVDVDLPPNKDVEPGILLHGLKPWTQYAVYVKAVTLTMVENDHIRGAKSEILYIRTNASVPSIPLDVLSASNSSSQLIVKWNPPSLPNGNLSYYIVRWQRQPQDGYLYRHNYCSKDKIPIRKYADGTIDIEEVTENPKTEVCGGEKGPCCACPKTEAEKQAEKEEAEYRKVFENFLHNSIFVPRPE
Chain of Insulin-like growth factor 1 receptor (Homo sapiens) (P08069 741-1367 limits assumed): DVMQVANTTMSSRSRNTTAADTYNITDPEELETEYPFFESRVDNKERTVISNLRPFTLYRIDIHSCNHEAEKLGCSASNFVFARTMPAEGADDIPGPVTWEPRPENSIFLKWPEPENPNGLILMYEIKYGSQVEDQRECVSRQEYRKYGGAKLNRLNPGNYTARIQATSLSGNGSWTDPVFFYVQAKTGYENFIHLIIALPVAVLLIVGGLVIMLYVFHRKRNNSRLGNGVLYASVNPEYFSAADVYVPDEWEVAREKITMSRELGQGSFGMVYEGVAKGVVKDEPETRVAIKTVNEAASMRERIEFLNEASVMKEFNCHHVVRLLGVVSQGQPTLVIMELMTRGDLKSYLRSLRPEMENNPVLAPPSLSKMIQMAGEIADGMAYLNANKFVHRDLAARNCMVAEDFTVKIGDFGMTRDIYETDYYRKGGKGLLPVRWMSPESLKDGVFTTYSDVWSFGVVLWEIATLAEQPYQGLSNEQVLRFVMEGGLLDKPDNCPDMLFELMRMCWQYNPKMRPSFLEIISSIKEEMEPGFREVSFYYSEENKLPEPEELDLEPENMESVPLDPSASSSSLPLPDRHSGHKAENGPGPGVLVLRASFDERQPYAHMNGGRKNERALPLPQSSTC

MDA-MB-468 [17] = experiment: Induction of apoptosis in human MDA-MB-468 cells at 1.25 to 5 uM measured after 48 hrs by AnnexinV-FITC/PI staining based flow cytometry analysis; assay type: functional, cell-based; settings: dose 1.25-5 µM
Procedure, shortened: (§4)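 Cells were seeded overnight, then exposed to DMSO or compound for 48 h. They were washed twice in PBS and resuspended in binding buffer with Annexin V-FITC and propidium iodide. After 15 min at room temperature in the dark, cells were analysed by flow cytometry; data are representative of three independent experiments.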

HEL [18] = experiment: Induction of apoptosis in human HEL cells expressing JAK2 V617F mutant cells at 1.25 to 5 uM measured after 48 hrs by AnnexinV-FITC/PI staining based flow cytometry analysis; assay type: functional, cell-based; settings: dose 1.25-5 µM; procedure, shortened: as §4
MDA-MB-468 [19] = experiment: Induction of cell cycle arrest in human MDA-MB-468 cells assessed as increase in accumulation at G2/M phase after 48 hrs by PI/RNase staining based flow cytometry; assay type: functional; settings: dose 1.25-5 µM
Procedure, shortened: (§5)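 Cells were seeded overnight, then exposed to DMSO or increasing compound concentrations for 48 h. They were fixed in ice-cold 80% ethanol overnight, stained with PI containing RNase for 30 min at 37 °C, and analysed by flow cytometry.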

HEL [20] = experiment: Induction of cell cycle arrest in human HEL cells expressing JAK2 V617F mutant cells assessed as increase in accumulation at G2/M phase after 48 hrs by PI/RNase staining based flow cytometry; assay type: functional; settings: dose 1.25-5 µM; procedure, shortened: as §5
MDA-MB-468 [21] = experiment: Induction of cell cycle arrest in human MDA-MB-468 cells assessed as decrease in accumulation at G1 phase after 48 hrs by PI/RNase staining based flow cytometry; assay type: functional; settings: dose 1.25-5 µM; procedure, shortened: as §5
HEL [22] = experiment: Induction of cell cycle arrest in human HEL cells expressing JAK2 V617F mutant cells assessed as decrease in accumulation at G1 phase after 48 hrs by PI/RNase staining based flow cytometry; assay type: functional; settings: dose 1.25-5 µM; procedure, shortened: as §5
[23] = biological target: T1, Signal transducer and activator of transcription 3; experiment: Binding affinity to His-tagged STAT3-SH2 domain (127 to 722 residues) (unknown origin) by surface plasmon resonance analysis
Procedure, shortened: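 SPR on a Biacore T200 with STAT3 SH2 domain. Analytes were run as concentration series, and KD was taken as the equilibrium constant.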

[24] = biological target: T1, Signal transducer and activator of transcription 3; experiment: Displacement of 5'-FAM-GpYLPQTV-NH2 from His-tagged STAT3-SH2 domain (127 to 722 residues) (unknown origin) assessed as binding rate at 100 uM […] by fluorescence polarization assay; settings: time 90.0 min
[25] = biological target: T1, Signal transducer and activator of transcription 3; experiment: Displacement of 5'-FAM-GpYLPQTV-NH2 from His-tagged STAT3-SH2 domain (127 to 722 residues) (unknown origin) assessed as binding rate at 50 uM […] by fluorescence polarization assay; settings: time 90.0 min
[26] = biological target: T1, Signal transducer and activator of transcription 3; experiment: Displacement of 5'-FAM-GpYLPQTV-NH2 from His-tagged STAT3-SH2 domain (127 to 722 residues) (unknown origin) assessed as binding rate at 20 uM […] by fluorescence polarization assay; settings: time 90.0 min
HEL [27] = experiment: Effect on STAT3 expression in human HEL cells expressing JAK2 V617F mutant at 1.25 to 5 uM measured after 24 hrs by Western blot analysis; assay type: functional, cell-based; settings: dose 1.25-5 µM; procedure, shortened: as §3
MDA-MB-468 [28] = experiment: Effect on STAT3 expression in human MDA-MB-468 cells at 1.25 to 5 uM measured after 24 hrs by Western blot analysis; assay type: functional, cell-based; settings: dose 1.25-5 µM; procedure, shortened: as §3

IC50 [1]	IC50 (MDA-MB-468 [3])	IC50 (MDA-MB-453)	IC50 (MCF7)	inhibition [4]	inhibition [5]	inhibition [6]	inhibition [7]	inhibition [8]	inhibition [9]	inhibition [10]	inhibition [11]	inhibition [12]	inhibition [13]	inhibition [14]	inhibition [15]	inhibition [16]	SMILES	IC50 (HEL [2])	Activity (MDA-MB-468 [17])	Activity (HEL [18])	further results
0.067 µM	0.25 µM	> 20 µM	> 20 µM	Dose-Dependent Effect	Dose-Dependent Effect	Dose-Dependent Effect	Dose-Dependent Effect	Active	Active	Active	Active	0%	0%	9.6%	0%	0%	CCCC(C)Oc1ccc(C(=O)Nc2ccc3nc(SCC(=O)N[C@@H](C)c4ccc(OC)cc4)sc3c2)c(OC)c1C (stereo not given in full)	1.11 µM	Active	Active	Activity (MDA-MB-468 [19]): Dose-Dependent Effect; Activity (HEL [20]): Dose-Dependent Effect; Activity (MDA-MB-468 [21]): Dose-Dependent Effect; Activity (HEL [22]): Dose-Dependent Effect; Kd [23]: 0.053 µM; Activity [24]: < 10%; Activity [25]: < 10%; Activity [26]: < 10%; Activity (HEL [27]): inactive; Activity (MDA-MB-468 [28]): inactive
0.16 µM	1.04 µM	> 20 µM	> 20 µM	Dose-Dependent Effect	Dose-Dependent Effect	Dose-Dependent Effect	Dose-Dependent Effect	Active	Active	Active	Active	0%	0%	5.2%	0%	0%	CCCC(C)Oc1ccc(C(=O)Nc2ccc3nc(SCC(=O)N[C@@H](C)c4ccccc4)sc3c2)c(OC)c1C (stereo not given in full)	2.41 µM	Active	Active	Activity (MDA-MB-468 [19]): Dose-Dependent Effect; Activity (HEL [20]): Dose-Dependent Effect; Activity (MDA-MB-468 [21]): Dose-Dependent Effect; Activity (HEL [22]): Dose-Dependent Effect; Kd [23]: 0.0626 µM; Activity [24]: < 10%; Activity [25]: < 10%; Activity [26]: < 10%; Activity (HEL [27]): inactive; Activity (MDA-MB-468 [28]): inactive
